PubChem BioAssay AID743238 (Broad Institute, 2013)
Among all 360,000 compounds or so, about 200 (0.056%) were called active. The list comes from a sample in which actives are over-represented; it also holds similar structures and randomly drawn compounds. A number with no mark means an inactive call.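 How the source made its calls: active means mean normalized replicate activation at least 10% and every replicate at or above 10%; inconclusive means only one of the two criteria met; inactive means mean below 10% and not all replicates reach 10%.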

Test: Xi reactivation inducers in mouse fibroblasts – imaging, XiGFP fibroblasts, GFP high-content imaging, set 2, primary screen (AID 743238);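 further: 0% = median of on-plate neutral control wells and 100% = ellipticine 6 µM median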
Conditions: % GFP-positive cells imaging, 3 d, at 7.58 µM, stronger effect = higher value, cells co-treated with 5-aza-dC sensitizer, scaled so ellipticine positive control = 100%
Procedure, shortened: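 Assay system: SV40-immortalized XiGFP fibroblast cells, line 68-5-11; buffer or medium: DMEM plus 5-aza-dC sensitizer; compound: one concentration, pinned; timing: compounds 3 days, fix/stain 15 min at room temperature; benchmarks: positive control ellipticine, 6 µM final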

Structure (SMILES) | activation
C[C@@H]1CCCCO[C@@H](CN(C)C(=O)CCCN(C)C)[C@@H](C)CN([C@H](C)CO)C(=O)c2cc(NC(=O)Nc3ccc(F)cc3)ccc2O1 | 0.229%
O=C(C[C@H]1C=C[C@@H](NC(=O)Nc2cc(F)ccc2F)[C@@H](CO)O1)NCc1ccc2c(c1)OCO2 | 0.137%
COc1ccc(N2C(=O)C3CCCN3C2c2cc(OC)c(OC)cc2OC)cc1 (stereo not drawn) | 0%
O=C(c1ccncc1)N1CC(=O)N2[C@H](C1)[C@@H](c1ccc(C#CCC3CCCC3)cc1)[C@@H]2CO | 0.192%
C[C@@H]1CN([C@H](C)CO)C(=O)c2cc(NC(=O)CCCCCC(=O)Nc3ccccc3N)ccc2O[C@@H]1CN(C)S(=O)(=O)c1ccc(Cl)cc1 | -0.749%
O=C(C[C@@H]1CC[C@@H](NC(=O)C2CCOCC2)[C@H](CO)O1)NCC1CC1 | -0.115%
COc1ccc(S(=O)(=O)Nc2ccc3c(c2)CC(=O)N([C@@H](C)CO)C[C@@H](C)[C@H](CN(C)S(=O)(=O)c2ccccc2)O3)cc1 | 0.178%
CCCC#Cc1cnc2c(c1)C(=O)N([C@H](C)CO)C[C@H](C)[C@@H](CN(C)C(=O)c1cccnc1)O2 | -0.912%
N#C[C@@H]1[C@H](c2ccccc2-c2cccc(F)c2)[C@@H](CO)N1C(=O)C1CCCC1 | 0.007%
CCCC(=O)Nc1ccc2c(c1)OC[C@H](C)N(CCc1ccccc1)C[C@H](C)[C@@H](OC)CN(C)C2=O | -0.359%
CNc1cncc(-c2cccc(C(=O)N3CCOCC3)c2)n1 | 0.023%
COc1ccc(NC(=O)Nc2ccc3c(c2)CC(=O)N([C@@H](C)CO)C[C@@H](C)[C@H](CN(C)C(=O)NC2CCCCC2)O3)cc1 | -0.248%
COc1ccc2c3c([nH]c2c1)[C@@H](CO)N(C(C)=O)CC31CCN(Cc2ccccc2Cl)CC1 | 0.131%
CCS(=O)(=O)N1CC(=O)N2[C@H](C1)[C@@H](c1ccc(C#Cc3ccc(F)cc3)cc1)[C@@H]2CO | 0.458%
CNc1ccc([N+](=O)[O-])cc1C(=O)O | 34.2% (active)
COc1cc(CN2CC3(CN(S(=O)(=O)c4cccs4)C3)c3c(n(C)c4cc(OC)ccc34)[C@H]2CO)cc(OC)c1 | 0.325%
Cc1cccc2cc3c(N)c(C(=O)N4CCCc5ccccc54)sc3nc12 | 39.9% (active)
COc1cccc(/C=C/C(=O)OCC(=O)N2CCCc3ccccc32)c1 | 0.22%
O=C(C[C@@H]1C=C[C@H](NC(=O)Nc2ccccc2F)[C@H](CO)O1)NCc1ccc(F)cc1 | 0.215%
C[C@@H]1CN([C@@H](C)CO)C(=O)c2cc(NC(=O)Nc3cccc4ccccc34)ccc2O[C@@H](C)CCCCO[C@@H]1CN(C)S(=O)(=O)c1ccc(Cl)cc1 | 0.307%
CCCNC(=O)N1CC(=O)N2[C@H](C1)[C@@H](c1ccc(C#Cc3ccccc3)cc1)[C@@H]2CO | -0.0025%
C[C@H]1CCCCO[C@@H](CN(C)C(=O)Nc2ccccc2)[C@@H](C)CN([C@@H](C)CO)C(=O)c2cc(NC(=O)CCC(F)(F)F)ccc2O1 | 0.045%
CO[C@@H]1CN(C)C(=O)c2ccc(NC(=O)C3CC3)cc2OC[C@H](C)N(C(=O)c2ccccc2)C[C@@H]1C | 0.643%
